ChEMBL document CHEMBL1156049, “Potent biphenyl- and 3-phenyl pyridine-based inhibitors of acetyl-CoA carboxylase” (Bioorg Med Chem Lett, 2009)

Tests used:
Acetyl-CoA carboxylase 1 = Acetyl-CoA carboxylase 1 (Homo sapiens, UniProt Q13085); test: Inhibition of human recombinant ACC 1 expressed in baculovirus expression system by FAS-coupled assay
Method in brief: (§1)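 Recombinant human ACC1 or ACC2 (baculovirus-expressed, purified), 2-4.5 nM, preincubated 10 min with compound in DMSO and FAS (1 µg/assay) in 50 mM HEPES pH 7.5, 10 mM sodium citrate, 20 mM MgCl2, 6 mM NaHCO3. Substrate mix then added: 2.4 µM [3H]acetyl-CoA, 47.6 µM acetyl-CoA, 100 µM NADPH, 0.125 mM ATP. Run 30 min at room temperature, stopped with EDTA. [3H]palmitic acid counted on phospholipid FlashPlate. IC50 averaged from 2–4 experiments.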

Acetyl-CoA carboxylase 2 = Acetyl-CoA carboxylase 2 (Homo sapiens, UniProt O00763); test: Inhibition of human recombinant ACC 2 expressed in baculovirus expression system by FAS-coupled assay; method in brief: as §1
Homo sapiens [1] = species: Homo sapiens; test: Selectivity ratio of IC50 for human ACC 1 to IC50 for human ACC 2
Homo sapiens [2] = species: Homo sapiens; test: Selectivity ratio of IC50 for human ACC 2 to IC50 for human ACC 1

Acetyl-CoA carboxylase 2, sequence (O00763 whole entry): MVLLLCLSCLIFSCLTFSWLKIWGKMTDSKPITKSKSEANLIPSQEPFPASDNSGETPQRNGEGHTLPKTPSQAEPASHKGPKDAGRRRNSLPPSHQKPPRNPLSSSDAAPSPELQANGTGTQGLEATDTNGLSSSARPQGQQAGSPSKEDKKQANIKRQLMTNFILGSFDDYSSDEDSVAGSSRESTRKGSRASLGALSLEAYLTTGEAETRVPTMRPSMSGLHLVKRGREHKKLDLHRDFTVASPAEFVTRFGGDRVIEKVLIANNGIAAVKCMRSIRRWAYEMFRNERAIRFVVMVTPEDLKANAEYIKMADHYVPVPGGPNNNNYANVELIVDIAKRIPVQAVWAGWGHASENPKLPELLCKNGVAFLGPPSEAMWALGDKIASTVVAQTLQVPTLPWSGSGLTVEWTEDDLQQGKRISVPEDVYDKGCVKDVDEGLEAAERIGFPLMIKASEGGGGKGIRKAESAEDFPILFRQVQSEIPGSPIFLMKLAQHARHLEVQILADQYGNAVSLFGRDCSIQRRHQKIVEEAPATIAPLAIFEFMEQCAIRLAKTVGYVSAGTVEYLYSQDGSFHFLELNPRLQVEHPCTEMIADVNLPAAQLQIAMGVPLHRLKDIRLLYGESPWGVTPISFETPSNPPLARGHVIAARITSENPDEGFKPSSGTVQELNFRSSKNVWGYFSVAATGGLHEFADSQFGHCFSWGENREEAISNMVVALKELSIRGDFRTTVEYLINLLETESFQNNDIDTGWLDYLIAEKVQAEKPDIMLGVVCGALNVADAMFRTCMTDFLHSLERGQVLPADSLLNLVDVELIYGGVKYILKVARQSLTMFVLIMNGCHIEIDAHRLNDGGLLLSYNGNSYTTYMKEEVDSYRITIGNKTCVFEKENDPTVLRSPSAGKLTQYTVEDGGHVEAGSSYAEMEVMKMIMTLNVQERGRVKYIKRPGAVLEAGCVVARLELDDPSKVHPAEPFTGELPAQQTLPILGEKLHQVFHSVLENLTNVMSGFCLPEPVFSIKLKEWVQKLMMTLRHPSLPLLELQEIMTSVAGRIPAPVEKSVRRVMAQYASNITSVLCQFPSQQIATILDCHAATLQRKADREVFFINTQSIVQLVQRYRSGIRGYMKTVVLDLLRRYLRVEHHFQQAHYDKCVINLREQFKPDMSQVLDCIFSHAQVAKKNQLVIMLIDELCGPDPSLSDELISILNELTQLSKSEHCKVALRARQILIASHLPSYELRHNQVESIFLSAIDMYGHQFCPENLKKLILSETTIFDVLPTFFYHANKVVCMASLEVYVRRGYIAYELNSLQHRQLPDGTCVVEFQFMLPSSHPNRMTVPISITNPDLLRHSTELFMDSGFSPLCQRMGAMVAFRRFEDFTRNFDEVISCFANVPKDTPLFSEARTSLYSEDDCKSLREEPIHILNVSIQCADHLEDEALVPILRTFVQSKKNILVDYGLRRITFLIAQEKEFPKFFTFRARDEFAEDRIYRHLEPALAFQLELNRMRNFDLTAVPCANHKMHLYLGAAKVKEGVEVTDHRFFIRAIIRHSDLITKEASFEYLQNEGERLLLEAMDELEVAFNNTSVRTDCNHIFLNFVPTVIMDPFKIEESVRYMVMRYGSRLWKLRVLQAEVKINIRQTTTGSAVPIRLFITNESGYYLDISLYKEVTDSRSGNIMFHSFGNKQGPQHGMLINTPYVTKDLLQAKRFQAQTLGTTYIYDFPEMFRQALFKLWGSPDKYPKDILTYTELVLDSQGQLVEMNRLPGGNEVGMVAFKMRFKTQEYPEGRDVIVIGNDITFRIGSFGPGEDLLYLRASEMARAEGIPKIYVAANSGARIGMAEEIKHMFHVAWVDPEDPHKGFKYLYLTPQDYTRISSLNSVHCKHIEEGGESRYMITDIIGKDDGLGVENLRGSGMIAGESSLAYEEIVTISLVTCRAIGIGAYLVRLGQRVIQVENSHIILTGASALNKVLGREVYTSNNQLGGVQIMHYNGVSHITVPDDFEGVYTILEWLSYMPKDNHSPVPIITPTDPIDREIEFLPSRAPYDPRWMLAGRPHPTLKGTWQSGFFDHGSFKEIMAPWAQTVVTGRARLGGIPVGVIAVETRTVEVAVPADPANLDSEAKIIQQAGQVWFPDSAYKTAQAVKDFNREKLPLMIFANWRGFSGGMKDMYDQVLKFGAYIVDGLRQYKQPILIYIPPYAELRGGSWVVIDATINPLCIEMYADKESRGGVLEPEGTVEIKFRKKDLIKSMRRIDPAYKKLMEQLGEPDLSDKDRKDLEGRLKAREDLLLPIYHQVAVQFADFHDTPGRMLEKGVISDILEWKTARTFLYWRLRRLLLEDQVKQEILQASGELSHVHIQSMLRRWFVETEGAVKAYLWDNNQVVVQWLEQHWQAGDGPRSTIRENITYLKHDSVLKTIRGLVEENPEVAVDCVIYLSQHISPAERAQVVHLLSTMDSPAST

Row | SMILES | IC50 (Acetyl-CoA carboxylase 1) | IC50 (Acetyl-CoA carboxylase 2) | Selectivity ratio (Homo sapiens [1]) | Selectivity ratio (Homo sapiens [2])
1 | CC(=O)NC(C)c1ccc(-c2ccc(Oc3ccc(OC(C)C)cc3)nc2)cc1 (stereo unspecified) | 415 nM | 93 nM |  | 
2 | CCCOc1ccc(Oc2ccc(-c3ccc(C(C)NC(=O)C4CC4)cc3)cn2)cc1 (stereo unspecified) | 319 nM | 141 nM |  | 
3 | CCCc1ccc(Oc2ccc(-c3ccc(C(C)NC(C)=O)cc3)cc2)cc1 (stereo unspecified) | 81 nM | 114 nM |  | 
4 | CCCOc1ccc(Oc2ccc(-c3ccc(C(C)NC(C)=O)cc3)cn2)cc1 (stereo unspecified) | 110 nM | 18 nM | 6 | 
5 | CCCOc1ccc(Oc2ccc(-c3ccc(C(C)NC(=O)C(C)C)cc3)cn2)cc1 (stereo unspecified) | 451 nM | 156 nM |  | 
6 | CCCOc1ccc(Oc2ccc(-c3ccc(C(C)NC(=O)c4cn[nH]c4)cc3)cn2)cc1 (stereo unspecified) | > 30000 nM | 2540 nM |  | 
7 | COCCc1ccc(Oc2ccc(-c3ccc(C(C)NC(C)=O)cc3)cc2)cc1 (stereo unspecified) | 89 nM | > 30000 nM |  | > 300
8 | CC(=O)NC(C)c1ccc(-c2ccc(Oc3ccc(OCc4ccccc4)cc3)cc2)cc1 (stereo unspecified) | > 30000 nM | > 30000 nM |  | 
9 | CCCOc1ccc(Oc2ccc(-c3ccc(C(C)NC(=O)C4CC4)cc3)cc2)cc1 (stereo unspecified) | 296 nM | 550 nM |  | 
10 | CC(=O)NC(C)c1ccc(-c2ccc(Oc3ccc(OCc4ccccc4)cc3)nc2)cc1 (stereo unspecified) | 58 nM | 117 nM |  | 
11 | CCCOc1ccc(Oc2ccc(-c3ccc([C@@H](C)NC(C)=O)cc3)cn2)cc1 | > 30000 nM | 777 nM |  | 
12 | CCCOc1cccc(Oc2ccc(-c3ccc(C(C)NC(C)=O)cc3)cc2)c1 (stereo unspecified) | 13 nM | 12 nM |  | 
13 | CC(=O)NC(C)c1ccc(-c2ccc(Oc3ccc(Cc4ccccc4)cc3)cc2)cc1 (stereo unspecified) | 39 nM | 945 nM |  | 24
14 | CCCOc1ccc(Oc2ccc(-c3ccc(C(C)NC(=O)COC)cc3)cc2)cc1 (stereo unspecified) | 753 nM | 718 nM |  | 
15 | CCCOc1ccc(Oc2ccc(-c3ccc(C(C)NC(=O)CCC)cc3)cc2)cc1 (stereo unspecified) | 2770 nM | > 30000 nM |  | 
16 | CC(=O)NC(C)c1ccc(-c2ccc(Oc3ccc(Oc4ccccc4)cc3)cc2)cc1 (stereo unspecified) | 14 nM | 7 nM |  | 
17 | CCCOc1ccc(Oc2ccc(-c3ccc(C(C)NC(=O)COC)cc3)cn2)cc1 (stereo unspecified) | > 30000 nM | 881 nM |  | 
18 | CCCOc1ccc(Oc2ccc(-c3ccc(C(C)NC(=O)C(C)O)cc3)cc2)cc1 (racemic) | 2060 nM | 1840 nM |  | 
19 | COc1cccc(Oc2ccc(-c3ccc(C(C)NC(C)=O)cc3)cc2)c1 (stereo unspecified) | > 30000 nM | 373 nM | > 80 | 
20 | CCOc1ccc(Oc2ccc(-c3ccc(C(C)NC(C)=O)cc3)cc2)cc1 (stereo unspecified) | 1630 nM | 119 nM | 14 | 
21 | CC(=O)NC(C)c1ccc(-c2ccc(Oc3ccc(OC(C)C)cc3)cc2C)c(C)c1 (stereo unspecified) | 592 nM | 88 nM |  | 

Row | SMILES | IC50 (Acetyl-CoA carboxylase 1) | IC50 (Acetyl-CoA carboxylase 2) | Selectivity ratio (Homo sapiens [1]) | Selectivity ratio (Homo sapiens [2])
22 | CCCCC(=O)NC(C)c1ccc(-c2ccc(Oc3ccc(OCCC)cc3)nc2)cc1 (stereo unspecified) | > 30000 nM | 1510 nM |  | 
23 | CCCOc1ccc(Oc2ccc(-c3ccc(C(C)NC(C)=O)cc3)cc2)cc1 (stereo unspecified) | 17 nM | 14 nM |  | 
24 | CCOc1cccc(Oc2ccc(-c3ccc(C(C)NC(C)=O)cc3)cc2)c1 (stereo unspecified) | 8580 nM | 102 nM | 84 | 
25 | CC(=O)NC(C)c1ccc(-c2ccc(Oc3cccc(Oc4ccccc4)c3)cc2)cc1 (stereo unspecified) | 41 nM | 16 nM |  | 
26 | CCCOc1ccc(Oc2ccc(-c3ccc(C(C)NC(=O)C(C)C)cc3)cc2)cc1 (stereo unspecified) | 188 nM | 214 nM |  | 
27 | CCCOc1ccc(Oc2ccc(-c3ccc(C(C)NC(=O)CC)cc3)cc2)cc1 (stereo unspecified) | 47 nM | 202 nM |  | 
28 | CCOc1ccc(Oc2ccc(-c3ccc(C(C)NC(C)=O)cc3)cn2)cc1 (stereo unspecified) | > 30000 nM | 274 nM | > 100 | 
29 | CC(=O)NC(C)c1ccc(-c2ccc(Oc3ccc(OC(C)C)cc3)cc2)cc1 (stereo unspecified) | 17 nM | 33 nM |  | 
30 | CC(=O)NC(C)c1ccc(-c2ccc(Oc3ccc(-c4c(O)ccc5c4CCCC5)cc3)cc2)cc1 (stereo unspecified) | 140 nM | 268 nM |  | 
31 | CC(=O)NC(C)c1ccc(-c2ccc(Oc3ccc(OC(C)C)cc3)cc2C)cc1 (stereo unspecified) | 16 nM | 35 nM |  | 
32 | CCCOc1ccc(Oc2ccc(-c3ccc(C(C)NC(=O)OCC)cc3)cc2)cc1 (stereo unspecified) | > 30000 nM | 3100 nM |  | 
33 | CCCOc1ccc(Oc2ccc(-c3ccc(C(C)NC(=O)OCC)cc3)cn2)cc1 (stereo unspecified) | 8150 nM | 227 nM |  | 
34 | CC(=O)NC(C)c1ccc(-c2ccc(Oc3ccc(OC(C)C)cc3)cc2)c(C)c1 (stereo unspecified) | 2490 nM | 303 nM |  | 
35 | CCCOc1cccc(Oc2ccc(-c3ccc(C(C)NC(=O)c4cn[nH]c4)cc3)cc2)c1 (stereo unspecified) | 36 nM | 609 nM |  | 17
36 | CCCOc1ccc(Oc2ccc(-c3ccc(C(C)NC(=O)CC)cc3)cn2)cc1 (stereo unspecified) | 69 nM | 35 nM | 2 | 
37 | CC(=O)NC(C)c1ccc(-c2ccc(Oc3ccc(C(=O)c4ccccc4)cc3)cc2)cc1 (stereo unspecified) | 35 nM | 113 nM |  | 
38 | CCCOc1ccc(Oc2ccc(-c3ccc(C(C)NC(=O)CCC)cc3)cn2)cc1 (stereo unspecified) | 4200 nM | 494 nM |  | 
39 | CC(=O)NC(C)c1ccc(-c2ccc(Oc3cccc(Oc4ccccc4)c3)nc2)cc1 (stereo unspecified) | 49 nM | 32 nM |  | 
40 | CCCOc1ccc(Oc2ccc(-c3ccc([C@H](C)NC(C)=O)cc3)cn2)cc1 | 35 nM | 8 nM |  | 
41 | CCCCC(=O)NC(C)c1ccc(-c2ccc(Oc3ccc(OCCC)cc3)cc2)cc1 (stereo unspecified) | > 30000 nM | > 30000 nM |  | 
